The values that follow come from ChEMBL document CHEMBL1148946, “Farinosones A-C, neurotrophic alkaloidal metabolites from the entomogenous deuteromycete Paecilomyces farinosus” (J Nat Prod, 2004).

Data set [1] concerns PC-12. In words: Cytotoxicity against rat PC12 cells at 0.1 to 50 uM after 4 hrs. It counts as cell-based. To be noted: pc-12, 2 days, in the assay text read “after 2 days” for “after 4 hrs”. The method in brief: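 MTT viability in PC-12 cells (DSMZ) in DMEM with 10% HS, 5% FBS and pen/strep; 5 × 10^4 cells/mL seeded, 1 h at 37 °C, then MeOH or DMSO stocks diluted in DMEM to 50, 20, 10, 1, 0.1 µM. Cells exposed 2 days at 37 °C, 5% CO2. MTT added for 4 h, SDS lysis overnight, OD 544 nm. Quadruplicate, mean ± SD; 0.2% MeOH/1% DMSO taken as 100% viability.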

Data set [2] relates to PC-12. In words: Induction of neuritogenic activity in rat PC12 cells assessed as round cells without differention at 20 uM after 48 hrs by phase contrast microscope. Type of data set: functional. The method in brief:
(§1)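 PC-12 cells (DSMZ) were primed 5 days in DMEM with 1% HS, 0.5% FBS and 50 ng/mL NGF, then put back in full-serum DMEM. Cells were dispersed through a 21-gauge needle, seeded at 1 × 10^5 cells/mL on collagen-coated wells and allowed 4 h. Compound at final 20 or 50 µM (0.2% MeOH or DMSO) for 48 h; NGF 50 ng/mL control. Phase-contrast scoring of 300 cells in three areas of two wells.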

Data set [3] deals with PC-12. In words: Induction of neuritogenic activity in rat PC12 cells assessed as cells with flattened appearance at 20 uM after 48 hrs by phase contrast microscope. It counts as functional. The method in brief:
as §1

The subject of data set [4] is PC-12. Put plainly: Induction of neuritogenic activity in rat PC12 cells assessed as cells with flattened appearance at 50 uM after 48 hrs by phase contrast microscope. It counts as functional. The method in brief:
as §1

The subject of data set [5] is PC-12. Put plainly: Induction of neuritogenic activity in rat PC12 cells assessed as cells with length of one cell diameter at 50 uM after 48 hrs by phase contrast microscope. It counts as functional. In a few lines: as §1
Data set [6] concerns PC-12. In words: Induction of neuritogenic activity in rat PC12 cells assessed as round cells without differention at 50 uM after 48 hrs by phase contrast microscope. It counts as functional. The method in brief: as §1
The subject of data set [7] is PC-12. In words: Induction of neuritogenic activity in rat PC12 cells assessed as cells with length of one cell diameter at 20 uM after 48 hrs by phase contrast microscope. Type of data set: functional. The method in brief:
as §1

The subject of data set [8] is PC-12. Put plainly: Induction of neuritogenic activity in rat PC12 cells assessed as cells with longer than one cell diameter at 50 uM after 48 hrs by phase contrast microscope. It counts as functional. The method in brief:
as §1

As to `CC(/C=C/C(=O)NC(CO)Cc1ccc(O)cc1)=C\C(C)CC(=O)O` (stereo not drawn) [FARINOSONE C], the Activity entry is listed as “Non-toxic” in the data set with PC-12 [1]; 47% in the data set on PC-12 [2]; 53% in the data set on PC-12 [3]; 60% in the data set on PC-12 [4]; 13% in the data set with PC-12 [5]; 27% in the data set on PC-12 [6].
For the compound `CCC(C)/C=C(C)/C=C/C=C/C=C/C(=O)c1c(O)c(-c2ccc(O)cc2)cn(O)c1=O` (stereo not drawn) [FARINOSONE B], in the data set on PC-12 [1], the Activity result is listed as “Non-toxic”.
As for `CCC(C)/C=C(C)/C=C/C=C/C=C/C(=O)c1c(O)c(-c2ccc(O)cc2)c[nH]c1=O` (stereo not drawn) [FARINOSONE A], the Activity result in the data set with PC-12 [1] is recorded as “Non-toxic”; in the data set with PC-12 [7] it was 40%; in the data set with PC-12 [2], 60%; in the data set with PC-12 [5] it was 60%; in the data set on PC-12 [8] it was 10%; in the data set on PC-12 [6] it was 30%.
